Compounds with a hit are over-represented: about 2.9% of the library has one in this group of screens.
CDK5 inh = blocks human CDK5/p35 kinase activity | Q00535+Q15078 | Recombinant CDK5/p35, ADP-Glo luminescence, 60 min | inhibition, % at 10 µM | hit rate 0.01% among 330,000;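 active = highest replicate inhibition of at least 50% and at least 75% of replicates reaching 50%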
Target sequence (Q00535 whole entry, looked up): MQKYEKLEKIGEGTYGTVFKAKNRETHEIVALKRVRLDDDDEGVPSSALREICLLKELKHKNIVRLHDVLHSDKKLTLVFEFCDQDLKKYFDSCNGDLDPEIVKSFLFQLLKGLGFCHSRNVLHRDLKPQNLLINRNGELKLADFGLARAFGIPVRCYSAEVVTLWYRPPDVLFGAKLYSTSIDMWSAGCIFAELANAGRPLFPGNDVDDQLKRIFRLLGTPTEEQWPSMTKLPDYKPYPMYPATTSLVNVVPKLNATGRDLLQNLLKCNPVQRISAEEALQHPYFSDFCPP
Target sequence (Q15078 whole entry, looked up): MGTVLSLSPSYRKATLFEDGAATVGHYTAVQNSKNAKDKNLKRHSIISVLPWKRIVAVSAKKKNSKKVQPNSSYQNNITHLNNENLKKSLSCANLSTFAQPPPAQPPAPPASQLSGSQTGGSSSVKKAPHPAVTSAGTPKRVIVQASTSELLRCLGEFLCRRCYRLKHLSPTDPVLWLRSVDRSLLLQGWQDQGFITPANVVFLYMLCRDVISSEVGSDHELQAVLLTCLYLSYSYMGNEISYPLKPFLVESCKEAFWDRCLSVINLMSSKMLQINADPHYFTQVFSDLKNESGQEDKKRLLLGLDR
INS-1E GSIS act = primary screen for activators of insulin secretion dependent on glucose, INS-1E cells, GLuc reporter luminescence | INS-1E GLuc reporter insulin secretion, 2-3 h | activation, % at 16.6 µM | hit rate 0.61% among 370,000 | AID 743287;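 active = lowest replicate activation of at least 40%, so every replicate reaches that level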
Cneo AK release = causes C. neoformans cell lysis | adenylate kinase release luminescence, 4 h; normalised: neutral wells 0, clomiphene wells 100 | lysis activity, % at 15 µM | hit rate 0.2% among 360,000 | AID 651654;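 active = mean lysis activity across replicates of at least 80%, whatever share of replicates individually reach that level; inactive = mean lysis activity below 80%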
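read-out = cell lysis signal | test system = log-phase Cryptococcus neoformans yeast cells | input = cells at 5 × 10^6 per mL | medium = fresh YPD growth medium | signal = luminescent adenylate kinase detection reagent | timing = 4 h at 37 °C static, read 1 h later | dosing = single dose | controls = Clomiphene as positive lysis control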
dFosB act-1 = activators of mouse delta FosB homodimer. P13346. purified delta FosB, TAMRA-CDK5 oligo fluorescence polarization; percent of positive-control signal above neutral wells. activation, % at 25 µM. hit rate 0.99% among 340,000. AID 493131;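 active = mean activation above about 17%, with every replicate also reaching it, limit read from the data, passing the limit was not always enough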
PAX8 reporter = PAX8 transcriptional activity inhibition; hit rate 1.2% among 360,000; RMG-I TPO-luciferase reporter, SteadyGlo, 24 h; inhibition, % at 12.6 µM;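 active = mean replicate inhibition at least 60% with every replicate also reaching 60%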;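 note: luciferase light reporting Pax8 driven TPO promoter activity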
Env fusion inh = HIV envelope-mediated fusion inhibition; AID 651610; inhibition, % at 12.3 µM; HeLa-JRFL Env/CEM21 cell fusion, luciferase; hit rate 1.1% among 360,000;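 active = mean replicate inhibition score of at least 50 and every replicate individually at or above 50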
dFosB act-2 = delta FosB (mouse) homodimer activation | shares compounds with dFosB act-1 | activation, % at 24.9 µM | purified delta FosB, TAMRA-CDK5 oligo fluorescence polarization; normalised: neutral wells 0, positive control 100 | AID 588690 | 2,400 tested, under 10 active;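 active = highest replicate activation at or above 34% and every replicate reaching that threshold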;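 note: higher polarization means more probe DNA bound by delta FosB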
Numbers stand for hits.

Results for COc1cc(/C=N/NC(=O)c2ccccc2O)ccc1OCC(=O)Nc1ccccc1 ?
CDK5 inh: inactive; INS-1E GSIS act: inactive; Cneo AK release: inactive; dFosB act-1: 28; PAX8 reporter: inactive; Env fusion inh: inactive; dFosB act-2: inactive

Results for CC(=O)c1cccc(NC(=O)CC2Oc3ccc(C)cc3NC2=O)c1 (stereo not given) ?
CDK5 inh: inactive; INS-1E GSIS act: inactive; Cneo AK release: inactive; dFosB act-1: inactive; PAX8 reporter: inactive; Env fusion inh: inactive

How did COc1ccc(C(=O)Nc2nnc(SCC(=O)NC3CC3)s2)cc1 do in these assays?
CDK5 inh: inactive; INS-1E GSIS act: inactive; Cneo AK release: inactive; dFosB act-1: 22.4; PAX8 reporter: inactive; Env fusion inh: inactive; dFosB act-2: inactive

How did O=C(CSc1nc(-c2ccccc2)cc(C(F)(F)F)n1)NCc1ccco1 do in these assays?
CDK5 inh: inactive; INS-1E GSIS act: inactive; Cneo AK release: inactive; dFosB act-1: inactive; Env fusion inh: inactive

How did CCn1c(SCC(=O)Nc2ccc(NC(C)=O)cc2)nc2c([nH]c3ccccc32)c1=O do in these assays?
CDK5 inh: inactive; INS-1E GSIS act: inactive; Cneo AK release: inactive; dFosB act-1: 39; PAX8 reporter: inactive; Env fusion inh: inactive; dFosB act-2: inactive

What do the screens show for `O=C(CCn1c(=O)c2cccn2c2cccnc21)NCc1cccc(Cl)c1`?
CDK5 inh: inactive; INS-1E GSIS act: inactive; Cneo AK release: inactive; dFosB act-1: 21; PAX8 reporter: inactive; Env fusion inh: inactive; dFosB act-2: inactive

Results for C[C@@H]1CN([C@H](C)CO)C(=O)c2cc(NC(=O)C3CC3)ccc2O[C@@H]1CN(C)Cc1ccc2c(c1)OCO2 ?
INS-1E GSIS act: inactive; Cneo AK release: inactive; PAX8 reporter: inactive; Env fusion inh: inactive

Results for O=C(CSCc1ccc(Cl)cc1)N/N=C/c1c(Cl)cccc1Cl ?
CDK5 inh: inactive; INS-1E GSIS act: inactive; Cneo AK release: inactive; dFosB act-1: 27; PAX8 reporter: inactive; dFosB act-2: inactive

What do the screens show for `CC(=O)Nc1cccc(NC(=O)Nc2cccc(Cl)c2C)c1`?
CDK5 inh: inactive; INS-1E GSIS act: inactive; dFosB act-1: 22.1; PAX8 reporter: inactive; Env fusion inh: inactive; dFosB act-2: inactive

Results for Cc1ccc(NC(=O)CSc2nnc3c(n2)[nH]c2ccccc23)cc1 ?
CDK5 inh: inactive; INS-1E GSIS act: inactive; Cneo AK release: inactive; dFosB act-1: inactive; PAX8 reporter: inactive; Env fusion inh: inactive

Results for CC(=O)c1ccc(OCC(=O)N(C2CCCCC2)C2CCS(=O)(=O)C2)cc1 (stereo not given) ?
CDK5 inh: inactive; INS-1E GSIS act: 53.9; dFosB act-1: inactive; PAX8 reporter: inactive; Env fusion inh: inactive

Results for O=C(COC(=O)/C=C/c1ccc([N+](=O)[O-])cc1)Nc1ccc(F)cc1 ?
CDK5 inh: inactive; INS-1E GSIS act: inactive; Cneo AK release: inactive; dFosB act-1: 19; PAX8 reporter: inactive; dFosB act-2: inactive

How did COc1cc2ccc3c(CCN(C)C)cc(OC)c(OC)c3c2cc1OC do in these assays?
CDK5 inh: inactive; INS-1E GSIS act: inactive; Cneo AK release: inactive; dFosB act-1: inactive; PAX8 reporter: inactive; Env fusion inh: inactive

What do the screens show for `CCCS(=O)(=O)N1CCCC(c2nc(-c3cccc(OC)c3)no2)C1` (stereo not given)?
CDK5 inh: inactive; INS-1E GSIS act: inactive; Cneo AK release: inactive; dFosB act-1: inactive

How did CC(C)NC(=O)N(C)C[C@H]1OCc2cn(nn2)CCCC(=O)N([C@@H](C)CO)C[C@@H]1C do in these assays?
INS-1E GSIS act: inactive; Cneo AK release: inactive; PAX8 reporter: inactive; Env fusion inh: inactive

Results for O=C1[C@H](Cc2ccccc2)NCC=CC[C@@H](c2ccco2)N1Cc1ccccc1 ?
CDK5 inh: inactive; INS-1E GSIS act: inactive; Cneo AK release: inactive; dFosB act-1: inactive; PAX8 reporter: inactive; Env fusion inh: inactive
